Bioassay records from PubChem BioAssay.
Shown are actives, neighbours in structure and some others; about 1.6% of the full set was active somewhere.
Platelet DG rel: inhibitors of platelet dense granule secretion, primary screen, cell-based, MLPCN, human platelets. 300,000 compounds, 0.22% hits. AID 1663, 2009. inhibition, %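 (compounds screened at 7.5 µM in platelet-rich plasma)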. human platelet-rich plasma, SFLLRN dense granule ATP release, luminescence;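 active means mean replicate score, as percent of positive control, at or above 50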
FLuc inhib CS: firefly luciferase enzyme inhibitors, primary screen, artefact control for luciferase-based inhibitor screens, biochemical, luminescence, ATPLite; AID 1006, 2008; 200,000 compounds, 1.5% hits; inhibition, % at 10 µM; Luciferin 4-monooxygenase (Photinus pyralis), P08659; 10 min;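 active means inhibition above about 50% when tested at 10 µM, limit read from the data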
Target sequence (P08659 whole entry, looked up): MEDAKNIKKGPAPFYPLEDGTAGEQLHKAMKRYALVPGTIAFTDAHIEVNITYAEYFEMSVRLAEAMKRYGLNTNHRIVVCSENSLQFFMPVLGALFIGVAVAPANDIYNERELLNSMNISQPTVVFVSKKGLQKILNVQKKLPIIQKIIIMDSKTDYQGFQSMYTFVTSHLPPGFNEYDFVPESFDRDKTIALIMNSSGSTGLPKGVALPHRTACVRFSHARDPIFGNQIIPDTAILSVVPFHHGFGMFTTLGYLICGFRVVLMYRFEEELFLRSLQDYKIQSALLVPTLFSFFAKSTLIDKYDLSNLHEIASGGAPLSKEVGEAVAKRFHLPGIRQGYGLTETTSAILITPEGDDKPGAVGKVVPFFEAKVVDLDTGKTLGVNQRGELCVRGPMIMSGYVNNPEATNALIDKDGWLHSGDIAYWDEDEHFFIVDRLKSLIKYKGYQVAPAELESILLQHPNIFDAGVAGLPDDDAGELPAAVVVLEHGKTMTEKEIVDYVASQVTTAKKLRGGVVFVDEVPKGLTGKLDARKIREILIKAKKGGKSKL
FLuc act counter: FLuc activators, initial screening, artefact control for FLuc-dependent activation tests, biochemical, ATPlite luminescence; 200,000 tested, under 10 active; ATPlite luciferase biochemical, 10 min; 0 = ATP-free wells, 1 = DMSO control; activation factor at 10 µM;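 active means luciferase activation factor, scaled between plate controls, of at least 2 with compound at 10 µM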
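Assay system: Luciferase/luciferin detection reagent, cell-free biochemical luciferase assay / Read-out: luciferase activation / Benchmarks: No-ATP low control, compound-free enzyme-plus-ATP high control / Medium: PBS buffer for ATP / Detection: luminescence measurement of luciferase light output / Schedule: 10 min at ambient temperature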
TRAIL sens C8: viability loss with TRAIL in NB7+C8 cells, primary screen, TRAIL sensitizer project, cell-based, ATPlite luminescence; inhibition (viability loss, TRAIL sensitization), % at 10 µM; AID 624354, 2012; 360,000 compounds, 1% hits;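 active means compounds causing at least 50% loss of cell viability in the single-dose screen, relative to plate controls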
PPC-1+TRAIL kill: compounds killing PPC-1 cancer cells with TRAIL present, primary screen, TRAIL potentiator project, ATPLite luminescence, uHTS; PPC-1 cells + TRAIL, ATPLite viability luminescence; cell killing (% activity), % at 4 µM or 5 µM; 220,000 compounds, 0.41% hits;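 active means cell killing above 50% in the first pass at 4 µM, then a duplicate retest at 5 µM averaging 50% or more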;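 further: plate controls were cells with TRAIL plus DMSO for no effect and medium-only wells lacking cells for full effect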
* hit, by the source's call; x = no result shown.

SMILES	Platelet DG rel	FLuc inhib CS	FLuc act counter	TRAIL sens C8	PPC-1+TRAIL kill
COc1ccccc1/C=N/Nc1cc(C)nc2ccc(C)cc12	7.9	x	x	2.4	x
COc1ccc(-c2cc(C(=O)N3CCN(c4ncccn4)CC3)c3ccccc3n2)cc1	x	x	x	63.6*	x
CCCCCCCCCCCCCCCC[n+]1ccccc1	x	x	x	94.7*	x
CCN1CCN(CCC(=O)Nc2ccc(F)c(F)c2)CC1	-1.9	x	x	0.2	x
CCOC(=O)c1cccc(NC(=O)c2ccc(N(C)C)cc2)c1	22.1	60.2*	0.4	47.5	27.7
CS(=O)(=O)Nc1ccc(C(=O)Nc2ccccc2Cl)cc1	-0.4	-3.9	1	-8.7	12.3
N/C(=N\OC(=O)C12CC3CC(CC(C3)C1)C2)c1ccccn1	11.8	66.0*	0.3	25.1	2.2
CN(c1ccccc1)S(=O)(=O)c1ccc(NC(=O)c2nc(S(C)(=O)=O)ncc2Cl)cc1	-1.0	x	x	93.1*	x
CCOc1ccccc1NC(=O)c1nc(S(=O)(=O)Cc2ccccc2)ncc1Cl	13.4	x	x	96.3*	x
COc1cc2c(cc1OC)C1=C(C#N)CN(CC(=O)O)CN1CC2	52.0*	-8.4	1.1	-7.9	-8.2
CC(C)c1ccc(/C=C2\SC(=S)N(CCC(=O)N3CCCCC3CCO)C2=O)cc1 (stereo not drawn)	-2.4	x	x	60.3*	x
O=C(c1[nH]c(C(F)(F)F)nc1-c1ccccc1)N1CCN(Cc2c(F)cccc2Cl)CC1	x	x	x	2.1	x
CCSc1nc(N)nc2c1ncn2C1OC(CO)C(O)C1O (stereo not drawn)	x	x	x	-2.3	x
O=c1cc(-c2ccc(O)c(O)c2)oc2ccc3ccccc3c12	x	x	x	74.4*	x
COc1ccc2nc(C)cc(SCC(=O)N/N=C/c3ccccc3)c2c1	20.7	-6.9	1.1	1.8	26.5
O=C(Cc1csc(NC(=O)Nc2ccc(Cl)cc2)n1)NCc1ccccn1	13.8	x	x	53.9*	x
O=C(Nc1cccc(-c2ccc(N3CCCCC3)nn2)c1)C(F)(F)F	-8.5	x	x	88.8*	x
CCCCNC(=O)C1C(c2ccc(C(F)(F)F)cc2)=Nc2ccccc2N1C(=O)C1CCN(C(C)=O)CC1 (stereo not drawn)	x	x	x	7.4	x
CC(=O)c1ccc(NC2=C(N3CCOCC3)C(=O)c3ccccc3C2=O)cc1	5.2	-5.4	1.1	16.2	-6.5
O=c1cc(N2CCN(Cc3ccccc3)CC2)[nH]c(=O)n1Cc1ccc(F)cc1	0.9	-9.0	1.1	-1.8	-1.3
Cc1cc(NC(=O)CCC(=O)NNC(=O)c2ccc(C(C)(C)C)cc2)no1	-1.5	77.6*	0.2	7.0	19.6
COc1ccc(CN2C(=O)C(CC(=O)NCC3CCCCC3)CC(C(=O)N(C)C)=C2C)cc1 (stereo not drawn)	x	x	x	3.0	x
COC(=O)CSc1nnc(NC(=O)/C=C\c2ccc3c(c2)OCO3)s1	2.1	-3.3	1	53.0*	33.3
CCc1nnc(NC(=O)c2ccc3c(c2)C(=O)N(C(C)(C)C)C3=O)s1	-6.8	68.7*	0.3	38.2	24.5
O=S(=O)(c1ccc(F)c(F)c1)N1CCCCCCC1	x	x	x	0.7	x
SMILES	Platelet DG rel	FLuc inhib CS	FLuc act counter	TRAIL sens C8	PPC-1+TRAIL kill
Cc1ccc(/C(N)=N/OC(=O)c2ccc(Cl)cc2Cl)cc1	-1.3	74.6*	0.3	66.7*	57.2*
CCOC(=O)c1ccc(NC2=CC(=O)C(=O)c3ccccc32)cc1	9.4	-2.8	1	94.0*	-2.7
COCCn1c(/C=C/c2ccccc2)nc2ccccc21	11.3	85.7*	0.1	41.3	42.0
COc1cccc(C(=O)Nc2nc3ccccc3s2)c1	-2.7	x	x	28.8	x
COCc1cc(C)nc(SCc2nc3ccccc3c(=O)[nH]2)c1C#N	7.1	-5.0	1.1	3.4	-4.6
CC1=C(C(=O)N2CCCCCC2)CC(CC(=O)NCCN2CCOCC2)C(=O)N1CCCN1CCCC1=O (stereo not drawn)	x	x	x	5.0	x
CN1C(=O)/C(=C/c2cn(CC(=O)N3CCCCC3)c3ccccc23)c2ccccc21	54.5*	-7.8	1.1	x	-16.4
COc1ccc(NC(=O)CSc2nc(N)c3cc4c(nc3n2)CCCC4)cc1	23.9	61.6*	0.4	37.1	15.4
N#CCc1ccc(OC(=O)Nc2ccccc2)cc1	-1.1	x	x	-0.3	x
Cc1c(/C=C/C(=O)c2ccc(C(C)C)cc2)cnn1C	-7.3	57.6*	0.4	21.0	6.0
COc1ccc(C2C=CC(=O)CC2)c(OC)c1 (stereo not drawn)	x	x	x	-22.5	x
Cc1nc(=S)c2c([nH]1)-c1ccccc1CC21CCCCC1	-0.5	x	x	79.8*	4.1
CCN(CC)CCN1C(=O)/C(=C\c2ccc(Cl)c([N+](=O)[O-])c2)SC1=Nc1ccc(OC)cc1	18.3	x	x	88.7*	x
O=[N+]([O-])c1ccc(-c2nc(C(Cl)Cl)c3ccccc3n2)cc1	-14.3	x	x	59.9*	12.3
CCCn1c(C)cc(C(=O)COC(=O)c2cc(S(=O)(=O)NCC(C)C)c(Cl)cc2Cl)c1C	-5.4	-3.5	1	94.0*	-10.9
O=C1c2ccccc2C(Nc2ccc(Cl)cc2)N1CCN1CCOCC1 (stereo not drawn)	0.9	2.6	1	-4.3	-6.3
CCOC(=O)C1=C[C@@H](C2CCCC2)N(S(=O)(=O)c2ccc([N+](=O)[O-])cc2)[C@H]1c1ccccc1	x	x	x	37.5	x
O=C(/C=C/c1ccc2c(c1)OCO2)c1ccc(O)cc1O	x	x	x	10.4	x
CCC(=O)Nc1cccc(-c2ccc(N3CCC(C)CC3)nn2)c1	-8.8	x	x	93.9*	x
Cc1ccc(Nc2c(-c3ccc(N4CCOCC4)cc3)nc3cnccn23)cc1	-3.6	x	x	11.2	11.3
CNc1cncc(-c2ccc(C)cc2)n1	x	x	x	-3.8	x
Cc1cc2nc(-c3ccc(SCC(=O)Nc4ccc(S(=O)(=O)N5CCCC5)cc4)nc3)[nH]c2cc1C	10.9	72.2*	0.3	72.0*	63.3*
Cc1cc2nc(-c3ccc(SCC(=O)Nc4nccs4)nc3)[nH]c2cc1C	x	33.4	0.7	59.2*	25.4
CCCNC(=O)N(C)C[C@@H]1Oc2cc(C#CC(C)(C)O)ccc2S(=O)(=O)N([C@H](C)CO)C[C@H]1C	x	x	x	-5.5	x
COc1ccc(CN2CCC[C@]3(N[C@H](c4ccccc4)[C@@H]4C(=O)N(Cc5ccccc5)C(=O)[C@@H]43)C2=O)cc1	x	x	x	-3.8	x
CC(=O)CSc1ccc(-c2nc3ccccc3[nH]2)cn1	10.8	x	x	75.3*	x
COC(=O)[C@@]12C[C@@H](CC(=O)NCC3CCCCC3)C(=O)N(Cc3ccc4c(c3)OCO4)C1=CCC(C)(C)C2	x	x	x	12.8	x
COc1ccc(/C=C/C(=O)c2ccc3c(c2)OCO3)c(OC)c1	24.7	77.7*	0.2	56.3*	49.1
CCOc1ccc(N/C=C\C(=O)c2ccc3c(c2)OCO3)cc1	-0.9	x	x	22.6	x
COc1ccc(NC(=O)c2cc(S(=O)(=O)N3CCOCC3)cn2C)cc1Cl	2.5	x	x	16.0	x
